Measurements from different studies.
Target: Serine/threonine-protein kinase TAO1 (TAOK1, Homo sapiens, UniProt Q7L7X3)
Residues used in one study (Q7L7X3 1-1001): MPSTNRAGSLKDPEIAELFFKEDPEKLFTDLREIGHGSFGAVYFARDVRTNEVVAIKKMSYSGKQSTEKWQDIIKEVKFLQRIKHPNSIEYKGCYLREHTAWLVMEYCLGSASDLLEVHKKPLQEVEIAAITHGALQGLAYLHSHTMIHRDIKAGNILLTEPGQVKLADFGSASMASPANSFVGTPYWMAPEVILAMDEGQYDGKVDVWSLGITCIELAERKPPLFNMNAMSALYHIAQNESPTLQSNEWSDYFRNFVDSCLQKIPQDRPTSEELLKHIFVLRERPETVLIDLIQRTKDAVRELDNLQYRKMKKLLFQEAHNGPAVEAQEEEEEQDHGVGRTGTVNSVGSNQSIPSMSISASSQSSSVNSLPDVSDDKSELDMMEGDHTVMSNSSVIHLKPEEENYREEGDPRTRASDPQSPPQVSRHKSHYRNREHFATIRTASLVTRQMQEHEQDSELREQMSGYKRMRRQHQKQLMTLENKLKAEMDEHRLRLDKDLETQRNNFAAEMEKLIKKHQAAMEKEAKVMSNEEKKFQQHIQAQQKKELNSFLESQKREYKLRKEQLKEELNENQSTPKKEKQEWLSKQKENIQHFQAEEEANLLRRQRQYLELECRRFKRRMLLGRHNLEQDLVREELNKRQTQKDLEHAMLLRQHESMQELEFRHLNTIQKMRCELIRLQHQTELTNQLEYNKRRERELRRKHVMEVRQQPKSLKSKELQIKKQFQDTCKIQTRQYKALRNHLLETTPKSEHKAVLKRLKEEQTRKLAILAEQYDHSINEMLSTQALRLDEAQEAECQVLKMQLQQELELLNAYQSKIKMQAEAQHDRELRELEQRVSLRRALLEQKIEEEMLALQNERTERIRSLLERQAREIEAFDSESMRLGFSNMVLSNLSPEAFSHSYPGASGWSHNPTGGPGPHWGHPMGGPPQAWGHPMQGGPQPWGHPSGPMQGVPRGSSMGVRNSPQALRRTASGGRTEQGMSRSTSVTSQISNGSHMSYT

SMILES | assay | setting | remaining binding [%]
O=C(NCC1CCOCC1)c1n[nH]cc1NC(=O)c1c(F)cccc1F | binding, competition with immobilised ligand | 1 µM | 83
F[C@@H]1CCN(c2nccc(-c3cnn4ncccc34)n2)C1 | binding | 1 µM | 100
c1cncc(-c2cccc(Nc3nccc(NC4CCCCC4)n3)c2)c1 | binding, competition with immobilised ligand | 10 µM | 97
CNC(=O)c1ccccc1Nc1cc(Nc2ccc(N3CCOCC3)cc2OC)ncc1C(F)(F)F | binding, competition with immobilised ligand | 1 µM | < 10
CCN1CCN(Cc2ccc(C(=O)Nc3ccc(C)c(Oc4ccc5c(c4)CC(=O)N5)c3)cc2C(F)(F)F)CC1 | binding, competition with immobilised ligand | 1 µM | 100
C[C@@H]1CCN(c2nccc(-c3cnn4ncccc34)n2)C1 | binding | 1 µM | 83
CNCc1ccccc1-c1csc([C@H](C)Nc2nc(C)nc3cc(OC)c(OC)cc23)c1 | cell-free assay, competition with immobilised ligand | 1 µM | 100
O=C(NCCCN1CCOCC1)c1ccc(Nc2nccc(-c3cc4ccccc4s3)n2)cc1 | binding, competition with immobilised ligand | 1 µM | 82
COc1cnc(Nc2cccc(S(N)(=O)=O)c2)nc1N1CCN(c2ccccc2)C(=O)C1 | binding, competition with immobilised ligand | 1 µM | 86
O=C(c1ccc(Nc2ncc(Cl)c(-c3ccc(Cl)s3)n2)cc1)N1CCC(N2CCCC2)CC1 | binding, competition with immobilised ligand | 1 µM | 47
COc1cccc(CNC(=O)c2nc3scc(COCc4ccc(C(=O)O)cc4)c3c(=O)[nH]2)c1 | cell-free assay, competition with immobilised ligand | 1 µM | 69.5
Cc1cnn2ncc(-c3ccnc(N(C)C)n3)c2c1 | binding | 1 µM | 92
Nc1ncc2c(n1)-c1c([nH]c3ccc(C#CC4CC4)cc13)CCCC2 | binding, competition with immobilised ligand | 1 µM | 97
Nc1cnc(N2CCc3cc(S(=O)(=O)Nc4c(F)cc(Cl)cc4F)cc(N4CCCC4=O)c32)nc1 | cell-free assay, competition with immobilised ligand | 1 µM | 80
CC1CCCN1c1nccc(-c2cnn3ncccc23)n1 (stereo not shown) | binding | 1 µM | 100
O=C1NC(c2ccccn2)Sc2ccccc21 (stereo not shown) | cell-free assay, competition with immobilised ligand | 1 µM | 96
O=C(c1ccc(Nc2ncc(Cl)c(-c3cc4ccccc4s3)n2)cc1)N1CCC(N2CCCC2)CC1 | binding, competition with immobilised ligand | 1 µM | 50
COc1ncc2cc3ccccc3nc2c1C#N | cell-free assay, competition with immobilised ligand | 5 µM | 100
CN(c1nccc(-c2cnn3ncccc23)n1)C1CC1 | binding | 1 µM | 100
CN(C(=O)c1ccccc1)c1cc(N(C)c2ccc3c(c2)CCc2ccc(C(=O)NCCN4CCOCC4)cc2C3=O)ccc1F | cell-free assay, competition with immobilised ligand | 1 µM | 81
N[C@@H]1CCN(c2nccc(-c3cnn4ncccc34)n2)C1 | binding | 1 µM | 100
CCC(=N\O)/C(C)=C/c1ccc(F)cc1 | cell-free assay, competition with immobilised ligand | 1 µM | 100
